What was measured:
Assay type in all cases: cell-based, human
[1] = system: DENV3 specific CTL; experiment: Surface CD8 expression on DENV3 epitope specific CTL; conditions: CTL primed against DENV3 NS3 399–407 KLNDWDFVV
Procedure, shortened: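 CD8+ T cells were negatively selected from HIV-1-seronegative HLA-A*0201 donors and plated at 7.5×10^5/well. They were primed with DENV3 epitope-pulsed αDC1 (7.5×10^4/well) plus γ-irradiated J558-CD40L cells (5×10^4/well). rhIL-2 (50 IU/ml), rhIL-7 (10 ng/ml) and rhIL-15 (1 ng/ml) were added at day 4. CTL were tested against serotype-variant peptides, with CD8 read by flow cytometry.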

[2] = system: HIV-1 p24 Gag151–159 specific CTL; experiment: Surface CD8 expression on peptide reactive CTL; conditions: TLN9-specific CTL, gated on IFN-γ producing cells; CTL lines from 5 donors
Procedure, shortened: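 CTL lines were primed in vitro from 5 HIV-1-naïve donors and maintained with IL-2 (200 IU/ml) and IL-7 (10 ng/ml). They were restimulated with peptide variants and assessed by intracellular cytokine staining with anti-CD28/CD49d and Golgistop/Golgiplug. CD8 MFI was read on IFN-γ-producing cells by multiparameter flow cytometry. Statistics used one-way ANOVA with Tukey post hoc test.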

[3] = system: iDC; experiment: Microscopy of iDC:CTL co-cultures; conditions: 24 h co-culture, light microscopy
Procedure, shortened: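 CTL (2×10^5 cells/well) were added to day-5 autologous iDC cultures with 1 μg/ml irrelevant, priming or variant 9mer peptide. Co-cultures were examined by light microscopy after 24h. For SEM, cells grew on glass coverslips removed at 24h, fixed in 2.5% glutaraldehyde in PBS and post-fixed in 1% aqueous osmium tetroxide.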

[4] = system: autologous iDC; experiment: 4 h 51Cr-release cytotoxicity assay; conditions: 1 μg/ml peptide, TLN9-specific CTL
Procedure, shortened: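 Targets were autologous iDC, generated by culturing monocytes 5–7 days in IMDM with 10% FBS, GM-CSF and IL-4 (both 1000 IU/ml), then peptide-pulsed. Effectors were CTL primed in vitro from CD8+ T cells of HIV-1-seronegative HLA-A*0201 donors, using peptide-pulsed αDC1. Lysis was read by standard 4 h 51Cr release.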

[5] = system: autologous pre-activated CD4+ T cells; experiment: CTL cytotoxicity against peptide-pulsed CD4+ T cell targets; conditions: targets pulsed with 1 μg/mL peptide, 18h co-culture
Procedure, shortened: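 Targets: PBMC activated 5 days with PHA (1μg/ml) and rIL-2 (100 IU/ml), then CD4+ cells negatively selected, pulsed 1 h with 1μg/mL peptide and washed. Co-cultured with CTL 18h at 37°C at CTL:target 3:1, 1:1, 0.3:1 and 0:1. Stained for CD4/CD8, fixed/permeabilized, 7-AAD 20 min at 37°C. Linear 7-AAD on singlet CD4+ events scored G1, S/G2 and sub-G1 fractions. 4 experiments.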

[6] = system: Gag77–85 reactive CTL from HIV-1 positive donor; experiment: Surface CD8 expression on memory CTL expanded from HIV-1 positive donor PBMC; conditions: CTL expanded from PBMC 6 months post seroconversion
[7] = system: autologous iDC; experiment: Flow cytometry viability and recovery of iDC in CTL:DC co-cultures; conditions: CTL and iDC co-culture, 6h, 3:1 CTL:DC
Procedure, shortened: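 CTL were added to day-5 autologous iDC for 6h at 3:1 (CTL:DC). Cultures had no peptide, irrelevant control, priming or variant peptide; titration used decreasing cognate peptide down to .001 μg/ml. Cell loss came from recovered cell-type ratios gated by light scatter and CD3 (T cells) or CD86 (DC). Viability of DC-gated events used LIVE/DEAD Aqua. Three experiments, ± standard error.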

[8] = system: DC; experiment: DC IL-12p70 producing capacity after CD40L stimulation; conditions: exogenous TNF-α 50 ng/ml, 48h, then CD40L stimulation
[9] = system: DC; experiment: DC maturation, surface CD86 by flow cytometry; conditions: 48h; for Effect on CTL-induced DC maturation (CD86 enhancement): PLN9 expressing DC + CTL, sTNF-R1 0.1 μg/ml, sIFNγ-R1 1 μg/ml
Procedure, shortened: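 Day 5 autologous immature DC were co-cultured for 48h with TLN9-specific CTL (2×10^5 cells/well) plus variant peptide PLN9 (1 μg/ml), with or without blockers sTNF-RI (0.1 μg/ml) or IFNγ-R1 (1 μg/ml). Controls were TNF-α (50 ng/ml)-matured DC and peptide-exposed DC without CTL. DC surface CD86 was measured by flow cytometry.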

KLNDWDFVV [reference compound]
CD8 expression on reactive CTL [1]: down-regulation of CD8

KLTDWDFVV
CD8 expression on reactive CTL [1]: CD8 expression was maintained

PLNAWVKVV [PLN9]
Surface expression of CD8 on peptide reactive CTL [2]: maintained | DC morphology / survival in co-culture with CTL [3]: pronounced webbed network of long cellular extensions | CTL lytic activity against peptide-labeled iDC [4]: dramatically reduced | Killing of peptide-labeled CD4+ T cell targets by TLN9-specific CTL [5]: not effectively killed

RTNDWDFVV
CD8 expression on reactive CTL [1]: CD8 expression was maintained

SLFNTVATL
CD8 expression on reactive CTL [6]: down-regulation occurred

TLNAWVKVV [TLN9]
Peptide concentration at which a substantial drop in killing occurs [7]: .001 µg/mL | Surface expression of CD8 on peptide reactive CTL [2]: decreased | DC morphology / survival in co-culture with CTL [3]: failed to survive | CTL lytic activity against peptide-labeled iDC [4]: showed lytic activity

TNF-α
IL-12p70 producing ability of DC matured with the factor [8]: curtailed | CD86 expression of DC matured with the factor ([9]; exogenous TNF-α 50 ng/ml): high levels of CD86

B1: sTNF-rec1: Human soluble TNF receptor I, TNF-α blocker (protein, UniProt P19438 30-211, looked up)
extracellular domain: LVPHLGDREKRDSVCPQGKYIHPQNNSICCTKCHKGTYLYNDCPGPGQDTDCRECESGSFTASENHLRHCLSCSKCRKEMGQVEISSCTVDRDTVCGCRKNQYRHYWSENLFQCFNCSLCLNGTVHLSCQEKQNTVCTCHAGFFLRENECVSCSNCKKSLECTKLCLPQIENVKGTEDSGTT
modifications: extracellular domain
Effect on CTL-induced DC maturation (CD86 enhancement) [9]: partially reduced

B2: sIFNγ-rec1: soluble IFN-γ receptor 1, IFN-γ blocker (protein, UniProt P15260 18-245, looked up)
extracellular domain: EMGTADLGPSSVPTPTNVTIESYNMNPIVYWEYQIMPQVPVFTVEVKNYGVKNSEWIDACINISHHYCNISDHVGDPSNSLWVRVKARVGQKESAYAKSEEFAVCRDGKIGPPKLDIRKEEKQIMIDIFHPSVFVNGDEQEVDYDPETTCYIRVYNVYVRMNGSEIQYKILTQKEDDCDEIQCQLAIPVSSLNSQYCVSAEGVLHVWGVTTEKSKEVCITIFNSSIKG
modifications: extracellular domain
Effect on CTL-induced DC maturation (CD86 enhancement) [9]: did not inhibit
